Measurements as given in ChEMBL document CHEMBL1156108, “Synthesis and biological evaluation of p38alpha kinase-targeting dialkynylimidazoles” (Bioorg Med Chem Lett, 2009).

Tests used:
[1] = target: T1, Mitogen-activated protein kinase 14 (Homo sapiens, UniProt Q16539); experiment: Inhibition of p38alpha at 10 uM by FRET assay
Procedure, shortened: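 Single-concentration screen against p38α, read at a fixed 60 min time-point. Reported as percent inhibition from tests run in duplicate.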

CYP2D6 = CYP2D6 (Homo sapiens, UniProt P10635); experiment: Inhibition of CYP2D6 at 10 uM; format: ADME
CYP2D6, sequence (P10635 whole entry): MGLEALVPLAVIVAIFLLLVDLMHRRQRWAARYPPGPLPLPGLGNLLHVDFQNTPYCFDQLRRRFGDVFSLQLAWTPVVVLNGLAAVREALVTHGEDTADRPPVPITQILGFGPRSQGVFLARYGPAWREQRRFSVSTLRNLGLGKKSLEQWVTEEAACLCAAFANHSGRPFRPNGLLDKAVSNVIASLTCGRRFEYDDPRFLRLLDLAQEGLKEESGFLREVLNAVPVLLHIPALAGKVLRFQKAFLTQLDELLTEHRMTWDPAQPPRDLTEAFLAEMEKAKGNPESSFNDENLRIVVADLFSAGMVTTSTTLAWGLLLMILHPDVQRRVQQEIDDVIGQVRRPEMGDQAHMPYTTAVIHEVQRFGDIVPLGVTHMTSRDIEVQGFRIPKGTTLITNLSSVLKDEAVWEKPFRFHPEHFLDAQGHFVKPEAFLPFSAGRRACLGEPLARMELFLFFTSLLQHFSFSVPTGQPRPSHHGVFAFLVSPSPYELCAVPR

[2] = target: T1, Mitogen-activated protein kinase 14; experiment: Inhibition of p38alpha by FRET assay
[3] = target: Cyclin-dependent kinase 1/cyclin B (Homo sapiens) (UniProt P06493+P14635+Q8WWL7+O95067); experiment: Inhibition of human CDK1/cyclin B at 20 uM by FRET assay; format: protein-complex assay
[4] = target: Mitogen-activated protein kinase 11 (Homo sapiens, UniProt Q15759); experiment: Inhibition of p38beta by FRET assay
[5] = Selectivity ratio for IC50 of p38alpha to IC50 of p38beta
[6] = target: T2, Mitogen-activated protein kinase kinase kinase kinase 4 (Homo sapiens, UniProt O95819); experiment: Inhibition of human MAP4K4 by FRET assay
[7] = target: Tyrosine-protein kinase ABL1 (Homo sapiens) (UniProt P00519); experiment: Inhibition of human ABL1 at 20 uM by FRET assay
Tyrosine-protein kinase ABL1 (Homo sapiens), sequence (P00519 whole entry): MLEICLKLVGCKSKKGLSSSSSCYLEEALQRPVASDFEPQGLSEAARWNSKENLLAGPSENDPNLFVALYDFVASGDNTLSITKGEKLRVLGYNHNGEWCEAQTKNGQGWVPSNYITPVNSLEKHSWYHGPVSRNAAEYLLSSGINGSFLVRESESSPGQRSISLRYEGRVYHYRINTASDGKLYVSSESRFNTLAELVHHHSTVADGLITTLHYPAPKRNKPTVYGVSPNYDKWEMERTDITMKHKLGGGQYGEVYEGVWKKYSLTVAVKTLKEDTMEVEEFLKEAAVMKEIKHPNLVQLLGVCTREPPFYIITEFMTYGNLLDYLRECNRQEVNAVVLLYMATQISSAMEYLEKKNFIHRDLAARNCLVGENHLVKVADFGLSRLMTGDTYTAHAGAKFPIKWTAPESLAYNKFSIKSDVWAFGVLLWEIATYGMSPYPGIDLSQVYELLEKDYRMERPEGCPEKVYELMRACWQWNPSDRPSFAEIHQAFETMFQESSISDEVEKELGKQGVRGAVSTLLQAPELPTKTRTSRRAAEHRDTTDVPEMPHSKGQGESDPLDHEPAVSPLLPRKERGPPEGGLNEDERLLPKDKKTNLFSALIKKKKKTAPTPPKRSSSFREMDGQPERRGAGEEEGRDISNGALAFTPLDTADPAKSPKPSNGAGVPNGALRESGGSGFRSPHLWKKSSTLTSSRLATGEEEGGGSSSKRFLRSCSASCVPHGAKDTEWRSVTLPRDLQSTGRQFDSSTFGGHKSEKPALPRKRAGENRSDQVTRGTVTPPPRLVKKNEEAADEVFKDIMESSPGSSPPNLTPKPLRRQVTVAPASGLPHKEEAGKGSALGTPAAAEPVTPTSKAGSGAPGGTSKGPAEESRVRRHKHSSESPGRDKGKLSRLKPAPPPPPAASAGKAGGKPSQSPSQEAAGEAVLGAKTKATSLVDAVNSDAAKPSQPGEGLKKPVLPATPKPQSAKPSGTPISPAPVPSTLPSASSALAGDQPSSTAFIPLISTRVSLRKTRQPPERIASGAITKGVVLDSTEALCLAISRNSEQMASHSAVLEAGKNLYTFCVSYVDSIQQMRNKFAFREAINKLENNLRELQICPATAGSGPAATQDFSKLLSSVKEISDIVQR

[8] = target: Activin receptor type-1B (Homo sapiens) (UniProt P36896); experiment: Inhibition of human ALK4 at 20 uM by FRET assay
[9] = target: RAC-alpha serine/threonine-protein kinase (Homo sapiens) (UniProt P31749); experiment: Inhibition of human AKT1 at 20 uM by FRET assay
[10] = target: Aurora kinase A (Homo sapiens) (UniProt O14965); experiment: Inhibition of human Aurora A at 20 uM by FRET assay
[11] = target: Tyrosine-protein kinase BTK (Homo sapiens) (UniProt Q06187); experiment: Inhibition of human BTK at 20 uM by FRET assay
[12] = target: Serine/threonine-protein kinase Chk1 (Homo sapiens) (UniProt O14757); experiment: Inhibition of human CHK1 at 20 uM by FRET assay
[13] = target: Casein kinase I isoform gamma-2 (Homo sapiens) (UniProt P78368); experiment: Inhibition of human CK1gamma2 at 20 uM by FRET assay
[14] = target: Casein kinase II subunit alpha (Homo sapiens) (UniProt P68400); experiment: Inhibition of human CK2alpha1 at 20 uM by FRET assay
[15] = target: Dual specificity tyrosine-phosphorylation-regulated kinase 3 (Homo sapiens) (UniProt O43781); experiment: Inhibition of human DYRK3 at 20 uM by FRET assay
[16] = target: Epidermal growth factor receptor (Homo sapiens) (UniProt P00533); experiment: Inhibition of human EGFR at 20 uM by FRET assay
[17] = target: Ephrin type-A receptor 2 (Homo sapiens) (UniProt P29317); experiment: Inhibition of human EPHA2 at 20 uM by FRET assay
[18] = target: Receptor tyrosine-protein kinase erbB-2 (Homo sapiens) (UniProt P04626); experiment: Inhibition of human ERBB2 at 20 uM by FRET assay
[19] = target: Fibroblast growth factor receptor 1 (Homo sapiens) (UniProt P11362); experiment: Inhibition of human FGFR1 at 20 uM by FRET assay
[20] = target: Receptor-type tyrosine-protein kinase FLT3 (Homo sapiens) (UniProt P36888); experiment: Inhibition of human FLT3 at 20 uM by FRET assay
[21] = target: Serine/threonine-protein kinase mTOR (Homo sapiens) (UniProt P42345); experiment: Inhibition of human FRAP1 at 20 uM by FRET assay
[22] = target: Glycogen synthase kinase-3 beta (Homo sapiens) (UniProt P49841); experiment: Inhibition of human GSK3-beta at 20 uM by FRET assay
[23] = target: Insulin-like growth factor 1 receptor (Homo sapiens) (UniProt P08069); experiment: Inhibition of human IGF1R at 20 uM by FRET assay
[24] = target: Inhibitor of nuclear factor kappa-B kinase subunit beta (Homo sapiens) (UniProt O14920); experiment: Inhibition of human IKK-beta at 20 uM by FRET assay
[25] = target: Insulin receptor (Homo sapiens) (UniProt P06213); experiment: Inhibition of human INSR at 20 uM by FRET assay
[26] = target: Interleukin-1 receptor-associated kinase 4 (Homo sapiens) (UniProt Q9NWZ3); experiment: Inhibition of human IRAK4 at 20 uM by FRET assay
[27] = target: Tyrosine-protein kinase JAK3 (Homo sapiens) (UniProt P52333); experiment: Inhibition of human JAK3 at 20 uM by FRET assay
[28] = target: Vascular endothelial growth factor receptor 2 (Homo sapiens) (UniProt P35968); experiment: Inhibition of human KDR at 20 uM by FRET assay
[29] = target: Mast/stem cell growth factor receptor Kit (Homo sapiens) (UniProt P10721); experiment: Inhibition of human KIT at 20 uM by FRET assay
[30] = target: Tyrosine-protein kinase Lck (Homo sapiens) (UniProt P06239); experiment: Inhibition of human LCK at 20 uM by FRET assay
Tyrosine-protein kinase Lck (Homo sapiens), sequence (P06239 2-509 limits assumed): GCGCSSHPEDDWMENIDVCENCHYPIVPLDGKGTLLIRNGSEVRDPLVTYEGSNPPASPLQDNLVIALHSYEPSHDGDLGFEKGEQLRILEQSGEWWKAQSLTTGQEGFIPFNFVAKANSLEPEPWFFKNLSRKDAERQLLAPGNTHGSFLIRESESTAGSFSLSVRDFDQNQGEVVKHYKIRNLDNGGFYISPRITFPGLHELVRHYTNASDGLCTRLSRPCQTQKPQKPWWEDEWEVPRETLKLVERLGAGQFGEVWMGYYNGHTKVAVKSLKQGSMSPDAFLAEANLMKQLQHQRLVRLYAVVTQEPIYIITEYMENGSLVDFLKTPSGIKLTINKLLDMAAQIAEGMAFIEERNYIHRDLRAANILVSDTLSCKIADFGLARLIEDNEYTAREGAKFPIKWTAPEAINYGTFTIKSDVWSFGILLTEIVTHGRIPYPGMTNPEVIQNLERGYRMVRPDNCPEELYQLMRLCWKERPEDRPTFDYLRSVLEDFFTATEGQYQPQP

[31] = target: Dual specificity mitogen-activated protein kinase kinase 1 (Homo sapiens) (UniProt Q02750); experiment: Inhibition of human MEK1 at 20 uM by FRET assay
[32] = target: T2, Mitogen-activated protein kinase kinase kinase kinase 4; experiment: Inhibition of human MAP4K4 at 20 uM by FRET assay
[33] = target: Mitogen-activated protein kinase 1 (Homo sapiens) (UniProt P28482); experiment: Inhibition of human ERK2 at 20 uM by FRET assay
[34] = target: Mitogen-activated protein kinase 12 (Homo sapiens) (UniProt P53778); experiment: Inhibition of human p38-gamma at 20 uM by FRET assay
[35] = target: Mitogen-activated protein kinase 13 (Homo sapiens) (UniProt O15264); experiment: Inhibition of human p38delta at 20 uM by FRET assay
Mitogen-activated protein kinase 13 (Homo sapiens), sequence (O15264 whole entry): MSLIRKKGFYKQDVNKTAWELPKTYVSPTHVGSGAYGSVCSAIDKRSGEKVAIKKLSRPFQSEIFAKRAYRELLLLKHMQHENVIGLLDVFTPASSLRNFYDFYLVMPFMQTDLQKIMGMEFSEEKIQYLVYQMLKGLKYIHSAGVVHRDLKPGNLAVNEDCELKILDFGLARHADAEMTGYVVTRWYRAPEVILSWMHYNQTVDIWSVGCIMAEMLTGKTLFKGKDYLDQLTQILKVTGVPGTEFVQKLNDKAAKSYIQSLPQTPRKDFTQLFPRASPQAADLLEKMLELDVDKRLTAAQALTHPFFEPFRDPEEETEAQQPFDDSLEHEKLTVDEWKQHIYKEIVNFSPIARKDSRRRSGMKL
Procedure, shortened: (§1)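 Single-point screen at one fixed concentration, run across a panel of 53 additional human kinases, which includes this enzyme.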

[36] = target: Mitogen-activated protein kinase 8 (Homo sapiens) (UniProt P45983); experiment: Inhibition of human JNK1 at 20 uM by FRET assay
[37] = target: Mitogen-activated protein kinase 9 (Homo sapiens) (UniProt P45984); experiment: Inhibition of human JNK2 at 20 uM by FRET assay
[38] = target: MAP kinase-activated protein kinase 2 (Homo sapiens) (UniProt P49137); experiment: Inhibition of human MAPKAPK2 at 20 uM by FRET assay
[39] = target: Serine/threonine-protein kinase MARK2 (Homo sapiens) (UniProt Q7KZI7); experiment: Inhibition of human MARK2 at 20 uM by FRET assay
[40] = target: Hepatocyte growth factor receptor (Homo sapiens) (UniProt P08581); experiment: Inhibition of human MET at 20 uM by FRET assay
[41] = target: Platelet-derived growth factor receptor beta (Homo sapiens) (UniProt P09619); experiment: Inhibition of human PDGFRbeta at 20 uM by FRET assay
[42] = target: Serine/threonine-protein kinase Nek1 (Homo sapiens) (UniProt Q96PY6); experiment: Inhibition of human NEK1 at 20 uM by FRET assay
[43] = target: High affinity nerve growth factor receptor (Homo sapiens) (UniProt P04629); experiment: Inhibition of human NTRK1 at 20 uM by FRET assay
[44] = target: Serine/threonine-protein kinase PAK 4 (Homo sapiens) (UniProt O96013); experiment: Inhibition of human PAK4 at 20 uM by FRET assay
[45] = target: Serine/threonine-protein kinase pim-1 (Homo sapiens) (UniProt P11309); experiment: Inhibition of human PIM1 at 20 uM by FRET assay
[46] = target: Serine/threonine-protein kinase PLK1 (Homo sapiens) (UniProt P53350); experiment: Inhibition of human PLK1 at 20 uM by FRET assay
[47] = target: cAMP-dependent protein kinase catalytic subunit alpha (Homo sapiens) (UniProt P17612); experiment: Inhibition of human PRKACA at 20 uM by FRET assay
[48] = target: Protein kinase C beta type (Homo sapiens) (UniProt P05771); experiment: Inhibition of human PKCbeta1 at 20 uM by FRET assay
[49] = target: RAF proto-oncogene serine/threonine-protein kinase (Homo sapiens) (UniProt P04049); experiment: Inhibition of human RAF1 at 20 uM by FRET assay
[50] = target: Proto-oncogene tyrosine-protein kinase receptor Ret (Homo sapiens) (UniProt P07949); experiment: Inhibition of human RET at 20 uM by FRET assay
[51] = target: Rho-associated protein kinase 1 (Homo sapiens) (UniProt Q13464); experiment: Inhibition of human ROCK1 at 20 uM by FRET assay
Rho-associated protein kinase 1 (Homo sapiens), sequence (Q13464 2-1354 limits assumed): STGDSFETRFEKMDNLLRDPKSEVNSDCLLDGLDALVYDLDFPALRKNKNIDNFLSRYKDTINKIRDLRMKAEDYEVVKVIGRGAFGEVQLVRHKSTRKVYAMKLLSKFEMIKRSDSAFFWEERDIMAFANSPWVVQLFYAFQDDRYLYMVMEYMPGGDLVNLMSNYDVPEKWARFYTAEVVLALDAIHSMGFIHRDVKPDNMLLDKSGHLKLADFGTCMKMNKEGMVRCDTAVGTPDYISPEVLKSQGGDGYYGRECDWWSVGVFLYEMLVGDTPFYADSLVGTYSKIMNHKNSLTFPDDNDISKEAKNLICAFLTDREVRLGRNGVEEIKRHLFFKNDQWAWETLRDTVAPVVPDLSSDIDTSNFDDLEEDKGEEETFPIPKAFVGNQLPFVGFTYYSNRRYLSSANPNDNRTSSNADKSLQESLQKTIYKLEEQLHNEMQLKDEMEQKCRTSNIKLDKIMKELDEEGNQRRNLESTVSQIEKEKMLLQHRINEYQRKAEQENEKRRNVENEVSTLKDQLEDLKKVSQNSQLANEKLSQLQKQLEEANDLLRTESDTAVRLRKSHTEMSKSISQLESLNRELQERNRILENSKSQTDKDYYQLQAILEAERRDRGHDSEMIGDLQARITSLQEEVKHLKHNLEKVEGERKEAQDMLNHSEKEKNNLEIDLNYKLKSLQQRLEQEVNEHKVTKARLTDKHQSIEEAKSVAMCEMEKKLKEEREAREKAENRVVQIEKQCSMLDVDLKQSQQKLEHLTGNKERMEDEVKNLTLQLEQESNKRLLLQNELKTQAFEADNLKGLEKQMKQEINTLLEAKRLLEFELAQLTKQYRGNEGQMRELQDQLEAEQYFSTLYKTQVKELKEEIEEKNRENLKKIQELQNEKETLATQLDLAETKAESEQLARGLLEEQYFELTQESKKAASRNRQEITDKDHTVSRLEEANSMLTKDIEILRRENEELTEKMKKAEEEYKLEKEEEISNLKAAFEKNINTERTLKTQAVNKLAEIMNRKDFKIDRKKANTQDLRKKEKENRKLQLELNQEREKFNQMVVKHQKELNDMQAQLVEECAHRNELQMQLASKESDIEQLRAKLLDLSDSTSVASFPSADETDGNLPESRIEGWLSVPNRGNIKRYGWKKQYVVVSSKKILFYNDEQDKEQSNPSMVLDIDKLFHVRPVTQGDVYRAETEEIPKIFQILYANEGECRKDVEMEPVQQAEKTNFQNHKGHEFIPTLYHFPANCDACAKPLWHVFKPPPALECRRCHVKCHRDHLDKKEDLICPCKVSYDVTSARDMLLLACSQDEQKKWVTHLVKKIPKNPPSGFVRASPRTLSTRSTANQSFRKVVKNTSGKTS

[52] = target: Ribosomal protein S6 kinase alpha-3 (Homo sapiens) (UniProt P51812); experiment: Inhibition of human RPS6KA3 at 20 uM by FRET assay
Ribosomal protein S6 kinase alpha-3 (Homo sapiens), sequence (P51812 whole entry): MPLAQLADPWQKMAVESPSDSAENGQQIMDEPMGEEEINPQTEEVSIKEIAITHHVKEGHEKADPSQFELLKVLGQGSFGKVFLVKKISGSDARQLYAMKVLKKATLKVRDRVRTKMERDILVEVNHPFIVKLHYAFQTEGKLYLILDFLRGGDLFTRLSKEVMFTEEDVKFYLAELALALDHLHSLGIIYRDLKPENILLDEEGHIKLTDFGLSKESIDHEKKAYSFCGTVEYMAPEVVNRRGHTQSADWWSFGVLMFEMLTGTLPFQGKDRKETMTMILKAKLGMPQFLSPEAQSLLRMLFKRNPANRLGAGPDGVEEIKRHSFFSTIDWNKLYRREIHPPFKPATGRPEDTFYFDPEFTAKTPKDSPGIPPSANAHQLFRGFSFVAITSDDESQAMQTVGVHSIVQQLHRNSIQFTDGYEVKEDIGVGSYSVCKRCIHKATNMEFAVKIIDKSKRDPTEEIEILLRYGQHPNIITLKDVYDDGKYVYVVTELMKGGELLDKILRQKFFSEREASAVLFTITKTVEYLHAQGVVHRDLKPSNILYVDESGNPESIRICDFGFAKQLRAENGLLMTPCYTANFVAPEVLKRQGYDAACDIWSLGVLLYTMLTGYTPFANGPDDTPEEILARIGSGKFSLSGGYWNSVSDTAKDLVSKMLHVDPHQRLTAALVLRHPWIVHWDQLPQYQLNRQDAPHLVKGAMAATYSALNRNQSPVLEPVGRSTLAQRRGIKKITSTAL

[53] = target: Ribosomal protein S6 kinase beta-1 (Homo sapiens) (UniProt P23443); experiment: Inhibition of human p70S6K at 20 uM by FRET assay; procedure, shortened: as §1
[54] = target: Proto-oncogene tyrosine-protein kinase Src (Homo sapiens) (UniProt P12931); experiment: Inhibition of human SRC at 20 uM by FRET assay
[55] = target: Tyrosine-protein kinase SYK (Homo sapiens) (UniProt P43405); experiment: Inhibition of human SYK at 20 uM by FRET assay
[56] = target: Angiopoietin-1 receptor (Homo sapiens) (UniProt Q02763); experiment: Inhibition of human TEK at 20 uM by FRET assay

T1 sequence (Q16539 whole entry): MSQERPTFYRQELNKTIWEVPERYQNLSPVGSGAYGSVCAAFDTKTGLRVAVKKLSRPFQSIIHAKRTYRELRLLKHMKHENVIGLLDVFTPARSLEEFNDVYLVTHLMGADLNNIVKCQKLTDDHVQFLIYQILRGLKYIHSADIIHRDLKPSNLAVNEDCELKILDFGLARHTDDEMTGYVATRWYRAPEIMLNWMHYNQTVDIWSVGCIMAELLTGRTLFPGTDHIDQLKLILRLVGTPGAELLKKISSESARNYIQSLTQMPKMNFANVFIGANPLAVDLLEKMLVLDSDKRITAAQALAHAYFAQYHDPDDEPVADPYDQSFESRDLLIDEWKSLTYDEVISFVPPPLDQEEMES

Question: With OCCC#Cc1nc(-c2ccncc2)c(-c2ccc(F)cc2)n1C#Cc1ccccc1 as the molecule, how does the inhibition [1] read?
Answer: 53%

Question: With C[S+]([O-])c1ccc(-c2nc(-c3ccncc3)c(-c3ccc(F)cc3)[nH]2)cc1 (stereo not given) [SB-203580] as the molecule, how does the inhibition at 10 µM (CYP2D6) read?
Answer: 78%

Question: With OCCC#Cc1nc(-c2ccc(F)cc2)c(-c2ccncc2)n1C#Cc1ccccc1 as the molecule, how does the inhibition [1] read?
Answer: 75%

Question: With OCCc1cc(Cl)n2c(-c3ccncc3)c(-c3ccc(F)cc3)nc2c1 as the molecule, how does the IC50 [2] read?
Answer: 370 nM

Question: Which inhibition [1] does the source give for OCC#Cc1nc(-c2ccc(F)cc2)c(-c2ccncc2)n1C#Cc1ccccc1 here?
Answer: 83%

Question: For C#Cc1nc(-c2ccc(F)cc2)c(-c2ccncc2)n1C#Cc1ccccc1, which inhibition [1] is on record?
Answer: 28%

Question: For OCC#Cc1nc(-c2ccncc2)c(-c2ccc(F)cc2)n1C#Cc1ccccc1, which inhibition [1] is on record?
Answer: 63%

Question: Which inhibition [3] does the source give for C#Cn1c(C#CCCO)nc(-c2ccc(F)cc2)c1-c1ccncc1 here?
Answer: 3%

Question: What about the inhibition at 10 µM (CYP2D6) of the same molecule?
Answer: 4%

Question: And the IC50 [2]?
Answer: 200 nM

Question: What about the IC50 [4] of the same molecule?
Answer: 5400 nM

Question: And the inhibition [1]?
Answer: 100%

Question: What about the Ratio IC50 [5] of the same molecule?
Answer: > 25

Question: What about the IC50 [6] of the same molecule?
Answer: 4200 nM

Question: What about the inhibition [7] of the same molecule?
Answer: 15%

Question: What about the inhibition [8] of the same molecule?
Answer: 72%

Question: And the inhibition [9]?
Answer: 29%

Question: And the inhibition [10]?
Answer: 7%

Question: And the inhibition [11]?
Answer: 9%

Question: And the inhibition [12]?
Answer: 5%

Question: And the inhibition [13]?
Answer: 36%

Question: What about the inhibition [14] of the same molecule?
Answer: 3%

Question: What about the inhibition [15] of the same molecule?
Answer: 8%

Question: What about the inhibition [16] of the same molecule?
Answer: 84%

Question: And the inhibition [17]?
Answer: 23%

Question: And the inhibition [18]?
Answer: 41%

Question: And the inhibition [19]?
Answer: 8%

Question: And the inhibition [20]?
Answer: 17%

Question: And the inhibition [21]?
Answer: 6%

Question: What about the inhibition [22] of the same molecule?
Answer: 44%

Question: What about the inhibition [23] of the same molecule?
Answer: -1%

Question: What about the inhibition [24] of the same molecule?
Answer: 5%

Question: And the inhibition [25]?
Answer: 7%

Question: And the inhibition [26]?
Answer: 1%

Question: And the inhibition [27]?
Answer: 4%

Question: And the inhibition [28]?
Answer: 36%

Question: What about the inhibition [29] of the same molecule?
Answer: 5%

Question: What about the inhibition [30] of the same molecule?
Answer: 48%

Question: And the inhibition [31]?
Answer: 10%

Question: What about the inhibition [32] of the same molecule?
Answer: 92%

Question: And the inhibition [33]?
Answer: 6%

Question: What about the inhibition [34] of the same molecule?
Answer: 14%

Question: What about the inhibition [35] of the same molecule?
Answer: 12%

Question: And the inhibition [36]?
Answer: 21%

Question: And the inhibition [37]?
Answer: 88%

Question: What about the inhibition [38] of the same molecule?
Answer: 3%

Question: What about the inhibition [39] of the same molecule?
Answer: 14%

Question: What about the inhibition [40] of the same molecule?
Answer: 11%

Question: And the inhibition [41]?
Answer: 10%

Question: What about the inhibition [42] of the same molecule?
Answer: 11%

Question: What about the inhibition [43] of the same molecule?
Answer: 1%

Question: What about the inhibition [44] of the same molecule?
Answer: 8%

Question: What about the inhibition [45] of the same molecule?
Answer: 3%

Question: What about the inhibition [46] of the same molecule?
Answer: 7%

Question: And the inhibition [47]?
Answer: 50%

Question: What about the inhibition [48] of the same molecule?
Answer: 80%

Question: And the inhibition [49]?
Answer: 82%

Question: And the inhibition [50]?
Answer: 21%

Question: What about the inhibition [51] of the same molecule?
Answer: 15%

Question: What about the inhibition [52] of the same molecule?
Answer: 0%

Question: And the inhibition [53]?
Answer: 7%

Question: What about the inhibition [54] of the same molecule?
Answer: 27%

Question: What about the inhibition [55] of the same molecule?
Answer: 3%

Question: What about the inhibition [56] of the same molecule?
Answer: 5%

Question: With C#Cc1nc(-c2ccncc2)c(-c2ccc(F)cc2)n1C#Cc1ccccc1 as the molecule, how does the inhibition [1] read?
Answer: 19%
